For test [1], the target named is T1, 4,4'-diapophytoene synthase (Staphylococcus aureus, UniProt A9JQL9).
T1 sequence (A9JQL9 whole entry): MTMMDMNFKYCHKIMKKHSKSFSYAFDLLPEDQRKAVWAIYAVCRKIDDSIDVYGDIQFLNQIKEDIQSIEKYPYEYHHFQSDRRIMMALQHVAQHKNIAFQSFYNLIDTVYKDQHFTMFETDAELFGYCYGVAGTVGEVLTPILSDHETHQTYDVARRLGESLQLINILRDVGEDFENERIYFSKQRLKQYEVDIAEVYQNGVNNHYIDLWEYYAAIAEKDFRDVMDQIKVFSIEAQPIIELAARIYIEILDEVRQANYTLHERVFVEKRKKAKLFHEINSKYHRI
As to the kind of experiment: Inhibition of Staphylococcus aureus histidine tagged dehydrosqualene synthase expressed in Escherichia coli BL21 (DE3) cells by continuous spectrophotometric assay. Summed up:
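His-tagged CrtM purified on Ni-NTA. Compounds were preincubated with 2 μg enzyme for 30 min at 20 °C. Phosphate release was followed continuously by a coupled spectrophotometric assay. IC50 came from a dose-response fit, and Ki was derived from IC50, substrate concentration and the CrtM kinetic constant.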

For test [2], the system named is Staphylococcus aureus. As to the kind of experiment: Inhibition of staphyloxanthin biosynthesis in Staphylococcus aureus isolate Pig1 after 72 hrs by spectrophotometry. Particulars: isolate Pig1, PIG1, 72 h. Format: functional, organism-based. The gist of the method: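 Bacteria were grown in Todd-Hewitt broth with compound for 72 h, in duplicate. Cells were then centrifuged and washed twice in PBS. Pigment was extracted with MeOH and read by OD at 450 nm. IC50 came from a dose-response fit of the OD data.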

In test [3] the target is T2, Squalene synthase (Homo sapiens, UniProt P37268).
T2 sequence (P37268 whole entry): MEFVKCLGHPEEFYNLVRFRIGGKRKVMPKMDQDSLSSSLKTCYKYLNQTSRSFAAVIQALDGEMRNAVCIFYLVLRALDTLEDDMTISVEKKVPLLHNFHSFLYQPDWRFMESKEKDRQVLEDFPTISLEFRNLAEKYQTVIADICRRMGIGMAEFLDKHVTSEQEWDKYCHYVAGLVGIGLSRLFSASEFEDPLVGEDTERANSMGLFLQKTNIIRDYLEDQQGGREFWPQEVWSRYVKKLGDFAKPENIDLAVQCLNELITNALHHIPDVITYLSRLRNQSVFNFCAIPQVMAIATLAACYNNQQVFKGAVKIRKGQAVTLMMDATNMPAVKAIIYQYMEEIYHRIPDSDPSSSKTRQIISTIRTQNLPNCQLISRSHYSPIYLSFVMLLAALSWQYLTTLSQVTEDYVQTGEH
As to the kind of experiment: Inhibition of human recombinant squalene synthase expressed in Escherichia coli cells assessed as conversion of [3H]FPP to squalene by liquid scintillation.

The test system of test [4] is MCF7. As to the kind of experiment: Cytotoxicity against human MCF7 cells after 4 days by MTT assay. Format: cell-based. The note with it: MCF7, 96 h. The gist of the method:
(§1)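 Cell lines from the National Cancer Institute, grown in RPMI-1640 with 10% FBS and 2 mM L-glutamine at 37 °C, 5% CO2. Seeded 5000 cells/well with compound half-log serially diluted (0.316 mM to 0.1 pM). Incubated 4 days. Viability read by MTT. IC50 from dose-response fit of OD data.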
(Formazan colour is commonly taken as a measure of viable cells.)

The subject of test [5] is NCI-H460. As to the kind of experiment: Cytotoxicity against human NCI-H460 cells after 4 days by MTT assay. Format: cell-based. Particulars: NCI-H460, 96 h. Summed up: as §1
Test [6] concerns SF-268. The test is described as follows: Cytotoxicity against human SF268 cells after 4 days by MTT assay. Format: cell-based. The note with it: SF-268, 96 h. Summed up:
as §1

Where only a bound is given, the exact number is not on record here.

With `O=C(CP(=O)(O)O)N(O)CCCc1cccc(Oc2ccccc2)c1`, the affinity in test [1], expressed as Ki, was 320 nM. Further, the IC50 is 0.11 µM in test [2]; 30000 nM in test [3]; greater than 300 µM in test [4]; greater than 300 µM in test [5]; greater than 300 µM in test [6].
In the case of `O=C(NO)C(CCCc1cccc(Oc2ccccc2)c1)P(=O)(O)O` (stereo not drawn), the Ki in test [1] turned out to be 4100 nM. For the same compound, the IC50 in test [2] is 4.2 µM; in test [3] it was 300 nM; in test [4] it was greater than 300 µM; in test [5], greater than 300 µM; in test [6] it was greater than 300 µM.
In test [1], `O=C(CP(=O)(O)O)NCCc1cccc(Oc2ccccc2)c1` came in with a Ki of 1500 nM. The IC50 is 3 µM in test [2]; 6200 nM in test [3]; greater than 300 µM in test [4]; greater than 300 µM in test [5]; greater than 300 µM in test [6].
In turn, `O=C(CS(=O)(=O)O)NCCCc1cccc(Oc2ccccc2)c1` gave a Ki in test [1] of 810 nM. Moreover, the IC50 is 15 µM in test [2]; greater than 30000 nM in test [3]; greater than 300 µM in test [4]; greater than 300 µM in test [5]; greater than 300 µM in test [6].
On to `CC(C)(C(=O)NCCCc1cccc(Oc2ccccc2)c1)P(=O)(O)O`, for which the Ki in test [1] turned out to be 960 nM. Further, the IC50 is greater than 500 µM in test [2]; 520 nM in test [3]; greater than 300 µM in test [4]; greater than 300 µM in test [5]; greater than 300 µM in test [6].
In turn, `Cc1ccc(-c2ccc(CCCN(O)C(=O)CP(=O)(O)O)cc2)cc1` displayed a Ki in test [1] greater than 7000 nM. In addition, the IC50 in test [2] is 4.1 µM; in test [3] it was greater than 30000 nM; in test [4], 266 µM; in test [5] it was 284 µM.
The compound `O=C(O)CC(=O)NCCCc1cccc(Oc2ccccc2)c1` yielded a Ki in test [1] greater than 7000 nM. Moreover, the IC50 in test [2] is 200 µM; in test [3], greater than 30000 nM; in test [4], 283 µM; in test [5], 306 µM; in test [6] it was 306 µM.
In test [1], `O=C(CP(=O)(O)O)NCCCc1cccc(Oc2ccc(Cl)cc2)c1` yielded a Ki of 70 nM. In addition, the IC50 in test [2] is 0.028 µM; in test [3] it was 1100 nM; in test [4] it was greater than 300 µM; in test [5], greater than 300 µM; in test [6], greater than 300 µM.
The compound `O=P(O)(O)CS(=O)(=O)NCCCc1cccc(Oc2ccccc2)c1` came in with a Ki in test [1] greater than 7000 nM. The IC50 in test [2] was greater than 500 µM; in test [3], greater than 30000 nM; in test [4], greater than 300 µM; in test [5], greater than 300 µM; in test [6], greater than 300 µM.
Consider `O=C(CP(=O)(O)O)OCCCc1cccc(Oc2ccccc2)c1`, for which the Ki in test [1] was found to be 5700 nM. Moreover, the IC50 was greater than 500 µM in test [2], greater than 30000 nM in test [3], 69 µM in test [4] and 86 µM in test [5].
As for `O=C(CP(=O)(O)O)NCCCCc1cccc(Oc2ccccc2)c1`, in test [1], the Ki was determined as 5300 nM. Further, the IC50 in test [2] was 35 µM; in test [3], greater than 30000 nM; in test [4], greater than 300 µM; in test [5] it was greater than 300 µM; in test [6], greater than 300 µM.
`CN(CCCc1cccc(Oc2ccccc2)c1)C(=O)CP(=O)(O)O` yielded a Ki in test [1] of 910 nM. In addition, the IC50 in test [2] is 8.6 µM; in test [3], 1000 nM; in test [4] it was greater than 300 µM; in test [5], greater than 300 µM; in test [6], greater than 300 µM.
The compound `O=C(CP(=O)(O)O)NCCCc1cccc(Oc2ccc(Cl)c(Cl)c2)c1` came in with a Ki in test [1] of 30 nM. For the same compound, the IC50 was 0.04 µM in test [2]; 740 nM in test [3]; greater than 300 µM in test [4]; greater than 300 µM in test [5]; greater than 300 µM in test [6].
In turn, `O=C(CP(=O)(O)O)N(O)CCCc1cccc(Oc2ccc(Cl)c(Cl)c2)c1` gave a Ki in test [1] of 320 nM. In addition, the IC50 in test [2] is 0.042 µM; in test [3], 1600 nM; in test [4], greater than 300 µM; in test [5], greater than 300 µM; in test [6] it was greater than 300 µM.
On to `O=C(CCCCc1cccc(Oc2ccccc2)c1)CP(=O)(O)O`, for which the Ki in test [1] was greater than 7000 nM. Also, the IC50 is 28 µM in test [2], 20000 nM in test [3], 135 µM in test [4] and 191 µM in test [5].
On to `O=C(CP(=O)([O-])[O-])NCCCc1cccc(Oc2ccccc2)c1.[K+].[K+]`, for which the IC50 in test [2] was 0.008 µM; in test [3] it was 530 nM; in test [4], greater than 300 µM; in test [5], greater than 300 µM; in test [6], greater than 300 µM.
For the compound `O=C(CP(=O)(O)O)NCCCc1ccc(-c2ccccc2)cc1`, the Ki in test [1] was found to be 810 nM. For the same compound, the IC50 in test [2] is 5 µM; in test [3], greater than 30000 nM; in test [4], greater than 300 µM; in test [5], greater than 300 µM; in test [6], greater than 300 µM.

As a reminder, the Ki is the equilibrium dissociation constant of an inhibitor or competing ligand from its target. A low value points to higher affinity. The term IC50 denotes the concentration at which inhibition is half-maximal.

Source of the values: ChEMBL document CHEMBL1136952, “Inhibition of staphyloxanthin virulence factor biosynthesis in Staphylococcus aureus: in vitro, in vivo, and crystallographic results” (J Med Chem, 2009).
